Compounds with a hit are over-represented: about 2.3% of the library has one in this group of screens.
TRPC6 act – activates the mouse TRPC6 cation channel; Q61143; HEK293-TRPC6 membrane potential dye fluorescence; active compounds read high; B-score at 10 µM; hit rate 0.13% among 310,000;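 active means B-score of the integrated fluorescence ratio above library mean plus 3 SD, and starting fluorescence ratio within library mean plus 5 SD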;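 further: higher score means more depolarization so channel activation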
Target sequence (Q61143 whole entry, looked up): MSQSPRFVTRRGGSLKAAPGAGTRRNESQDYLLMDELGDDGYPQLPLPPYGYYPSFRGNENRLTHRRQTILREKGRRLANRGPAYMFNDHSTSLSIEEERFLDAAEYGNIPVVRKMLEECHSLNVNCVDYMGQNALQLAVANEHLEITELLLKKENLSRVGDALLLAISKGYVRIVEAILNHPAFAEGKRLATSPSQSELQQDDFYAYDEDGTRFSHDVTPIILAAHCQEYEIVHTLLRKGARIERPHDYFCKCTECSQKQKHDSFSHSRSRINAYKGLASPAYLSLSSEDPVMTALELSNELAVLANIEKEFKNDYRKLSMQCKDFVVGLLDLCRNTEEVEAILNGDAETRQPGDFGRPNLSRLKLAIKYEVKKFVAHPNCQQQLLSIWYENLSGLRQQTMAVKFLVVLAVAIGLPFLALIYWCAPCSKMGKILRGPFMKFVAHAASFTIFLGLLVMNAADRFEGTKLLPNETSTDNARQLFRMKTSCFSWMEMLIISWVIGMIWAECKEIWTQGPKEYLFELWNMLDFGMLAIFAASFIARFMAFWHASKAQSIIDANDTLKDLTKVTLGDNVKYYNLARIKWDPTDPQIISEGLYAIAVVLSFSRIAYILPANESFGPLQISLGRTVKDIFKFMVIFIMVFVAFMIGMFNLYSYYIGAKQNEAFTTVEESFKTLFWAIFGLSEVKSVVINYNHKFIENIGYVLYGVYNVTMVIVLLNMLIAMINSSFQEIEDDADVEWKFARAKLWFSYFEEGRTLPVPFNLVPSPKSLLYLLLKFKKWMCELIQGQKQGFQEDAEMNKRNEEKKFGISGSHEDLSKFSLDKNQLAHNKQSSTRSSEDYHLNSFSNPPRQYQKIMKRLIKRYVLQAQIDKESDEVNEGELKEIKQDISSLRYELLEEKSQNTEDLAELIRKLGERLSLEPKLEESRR
TRPC4 potent – TRPC4 (mouse) allosteric potentiation; Q9QUQ5; hit rate 0.42% among 310,000; HEK293 TRPC4beta/mu-opioid, DAMGO EC20, Fluo-4 Ca2+ flux; active compounds read high; B-score at 10 µM;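 active means B-score of calcium response area above 5 SD of library B-scores, with initial fluorescence ratio within 5 SD of library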;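 further: B-score of integrated fluorescence ratio over time as area under calcium response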
TRPC6 inh – inhibitors of mouse TRPC6 channel. Q61143. AID 2553. HEK293-TRPC6, membrane potential dye, ACh-evoked depolarization; active compounds read low. B-score at 10 µM. hit rate 1.1% among 310,000;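 active means B-score under library mean minus 3 SD, initial fluorescence not abnormally high, positive integrated signal ratio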;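 further: B-score derived from integrated fluorescence ratio over the kinetic read; more negative B-score means stronger inhibition of depolarization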
TRPC4 act – TRPC4 (mouse) channel activation. Q9QUQ5. HEK293 TRPC4beta/mu-opioid, Fluo4 calcium fluorescence; active compounds read high. B-score at 10 µM. hit rate 0.49% among 310,000. AID 2237;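 active means B-score above 5 SD of library B-scores, and initial fluorescence ratio not above library mean plus 5 SD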;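 further: positive B-score marks a calcium rise read as TRPC4 activation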
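Assay system – TRPC4beta and mu-opioid receptor HEK293 stable cells · Measured by – Fluo4 fluorescence, kinetic · Schedule – dye loading 45 min room temperature, 110 s kinetic read · Read-out – B-scored integrated calcium fluorescence ratio · Controls – buffer and maximal DAMGO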
TRPC4 block – blocks the mouse TRPC4 cation channel | Q9QUQ5 | hit rate 0.39% among 300,000 | B-score at 10 µM | HEK293 TRPC4beta/mu-opioid, DAMGO-evoked Fluo4 calcium flux; active compounds read low;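 active means B-score over 3 SD under the library average, no early fluorescence shift, positive overall ratio signal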
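Assay system: HEK293 cells with stable TRPC4beta plus mu-opioid receptor expression; Probe or stimulus: DAMGO in two steps, submaximal then maximal; Dosing: single-point compound dosing; Measured by: Fluo4 calcium-dye fluorescence, kinetic read; Read-out basis: B score from integrated Fluo4 fluorescence ratio.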
* hit, by the source's call; i = inactive.

SMILES	TRPC6 act	TRPC4 potent	TRPC6 inh	TRPC4 act	TRPC4 block
NC(=NC1CCCCC1)c1ccc(Cl)cc1	i	i	i	i	-5*
Brc1ccc(/C=N/Nc2ccc3ccccc3n2)cc1	i	i	i	i	i
CN(C)CCCNC(=S)NCC(c1ccc(Cl)cc1Cl)c1c[nH]c2ccccc12 (stereo unspecified)	i	12*	i	i	i
COc1ccc(CNCCc2ccc([N+](=O)[O-])cc2)c(OC)c1OC	i	i	i	81*	i
Cc1ccc(C(=O)NNC(=S)NC(=O)c2ccco2)cc1	i	i	i	133*	i
CC(C)CNC(=O)C(=O)NCC1CCCN1S(=O)(=O)c1cccs1 (stereo unspecified)	i	i	i	i	i
CC(C)c1nc(SCC(=O)NC2CCCC2)c2c(=O)n(C)c(=O)n(C)c2n1	i	i	i	i	i
COc1ccc(/C=N/n2c(SC)nnc2-c2ccccc2)cc1C	i	34*	i	i	i
COc1ccc(C(CNC(=O)C(Cc2ccccc2)NC(N)=O)N(C)C)cc1 (stereo unspecified)	i	i	i	112*	i
COC(=O)C1=C(C)N(C)C(=O)NC1c1cccc2ccccc12 (stereo unspecified)	i	i	i	i	i
Cc1cccc(NC(=S)NC2CC3CCCC(C2)N3Cc2ccccc2)c1C (stereo unspecified)	i	i	i	65*	i
Cc1cccc(C)c1NC(=O)CNC(=O)Cn1nc(C)c(C)c(C#N)c1=O	i	i	i	i	i
COC(=O)c1cc(S(=O)(=O)NCC2CCN(CCc3cccs3)CC2)c[nH]1	i	i	i	i	i
Fc1ccc(C2CCNCC2COc2ccc3c(c2)OCO3)cc1 (stereo unspecified)	i	i	i	102*	i
O=c1c2sccc2n(Cc2cc(=O)n3ccccc3n2)c(=O)n1-c1ccccc1	i	i	i	i	i
COc1ccc(O)c(CN2CCCC(N3CCN(c4ccccc4OC)CC3)C2)c1 (stereo unspecified)	i	i	i	43*	i
Cn1c(=O)n(CCCO)c(=O)c2c1nc1n2CCCN1Cc1ccccc1	i	i	i	i	-6*
Cc1ccc(C)c(-n2cc(CNC(C)Cn3cncn3)c(-c3ccccc3)n2)c1 (stereo unspecified)	i	i	i	66*	i
c1ccc(CN2CCN(c3nc(N4CCOCC4)c4ccccc4n3)CC2)cc1	i	i	-5.5*	i	i
CCOc1ccc(S(=O)(=O)N2CCCCC2)cc1NC(=O)CC1OC(=O)c2ccccc21 (stereo unspecified)	i	i	i	i	i
c1ccc(Cn2c(CN3CCCC3)nc3ccccc32)cc1	i	i	i	i	-7*
CN1CCN(c2ccc(Cl)cc2NC(=O)/C=C/c2ccc(F)cc2)CC1	i	13*	i	i	i
CCOC(=O)CSc1nc2ccccc2c(=O)n1CC1CCCC1	i	i	i	i	-9*
O=C(NC1CCC(O)CC1)c1cccc2cccnc12 (stereo unspecified)	i	i	i	i	i
COc1cc(OC)cc(C(=O)NNC(=O)CN2C(=O)NC(C)(c3ccccc3)C2=O)c1 (stereo unspecified)	i	i	i	i	i
SMILES	TRPC6 act	TRPC4 potent	TRPC6 inh	TRPC4 act	TRPC4 block
CN1CCN(C(=O)c2cccc(COc3cc(Cl)ccc3Cl)c2)CC1	i	i	i	i	i
CCCCn1cnc2c(c(-c3ccccc3)c(-c3ccccc3)n2Cc2ccco2)c1=N	i	i	-7.5*	i	i
CCOC(=O)c1cnc2c(OC)cccc2c1N1CCN(c2ccccc2OC)CC1	i	i	i	i	i
Cc1ccc2c(C)c(C(=O)N(Cc3cccs3)C3CCS(=O)(=O)C3)oc2c1 (stereo unspecified)	i	i	i	61*	i
O=C(CCCc1ccccc1)NCCc1ccc(F)cc1	i	i	i	i	i
Cc1ccc(C(C(=O)NC2CCCC2)N(CCCO)C(=O)Cn2nnc(-c3ccc(C)o3)n2)cc1 (stereo unspecified)	i	i	i	i	i
c1ccc(SCCN2CCN(c3ccccc3)CC2)cc1	i	i	i	i	i
CCOc1ccccc1NC(=O)C1CCCN(S(=O)(=O)c2ccc3c(c2)C(C)(C)C(=O)N3C)C1 (stereo unspecified)	i	i	i	i	i
Cc1ccc(Oc2ccccc2/C=N/O)cc1	i	i	i	i	-7*
CCCCc1nnc(NC(=O)C2CCN(c3ncnc4sc(C)c(C)c34)CC2)s1	i	93*	i	i	i
O=C(c1ccc2[nH]c(=O)c(=O)[nH]c2c1)N1CCN(c2ccccc2)CC1	i	i	i	i	i
O=C(NCCc1ccccn1)C(F)(F)C(F)(F)C(F)(F)C(F)(F)C(F)(F)C(F)F	i	i	i	128*	i
CC(C)CCNC(=O)CCC(=O)NNc1nc2ccccc2c2nc(-c3ccccc3)nn12	i	23*	i	i	i
CCOC(=O)c1c(CSC(=N)N)n(-c2ccccc2)c2cc(Br)c(OC(C)=O)cc12	i	14*	i	i	i
O=c1oc2ccccc2nc1/C=C(\O)c1ccccc1	i	i	i	i	i
CC(C)C1CC(CCNCc2ccc(N(C)C)cc2)(c2ccccc2)CCO1 (stereo unspecified)	i	i	i	100*	i
CCOc1ccc2nc(SCC(=O)Nc3ccc4[nH]c(=O)[nH]c4c3)[nH]c2c1	i	i	i	i	i
O=C(CC1SC(=O)NC1=O)Nc1ccc(Cl)cc1 (stereo unspecified)	i	i	i	45*	i
Cc1ccc(-c2nnc(COC(=O)c3cccs3)o2)cc1	i	i	i	i	i
Cc1ccccc1-n1c(SCc2cccc(F)c2)nc2[nH]ncc2c1=O	i	13*	i	i	i
O=C(NCC(=O)N1CCN(Cc2ccccc2)CC1)c1ccc(Br)o1	i	i	i	i	i
CCc1ccc(OCc2ccc(C(=O)NCc3ccccn3)o2)cc1	i	25*	i	i	i
